We go through five molecules from ChEMBL document CHEMBL3091291, “Synthesis and pharmacological characterization of benzenesulfonamides as dual species inhibitors of human and murine mPGES-1” (Bioorg Med Chem, 2013).

As a reminder, the pIC50 is the negative decadic logarithm of the IC50, by convention in mol/L.

pIC50: −log10 of the molar value. Activity calls are given as the source filed them. The calls are words filed in the database; no cut-off is given here.

Assay [1] concerns the target T1, Prostaglandin E synthase (Homo sapiens) (UniProt O14684).
T1 sequence (whole entry): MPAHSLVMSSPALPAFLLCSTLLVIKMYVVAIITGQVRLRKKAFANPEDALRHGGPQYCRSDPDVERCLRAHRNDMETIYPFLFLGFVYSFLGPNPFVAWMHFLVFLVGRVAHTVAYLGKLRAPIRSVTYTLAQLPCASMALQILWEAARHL
Briefly: Inhibition of mPGES-1 in human HeLa cells using PGH2 as substrate assessed as inhibition of IL-1beta/TNFalpha-stimulated PGE2 production at 1 to 10 uM after 24 hrs by LC-MS/MS analysis. In kind it is cell-based. In outline:
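HeLa cells (2 × 10⁴ per well) grown 24 h at 37 °C, then given fresh medium with 1 ng/mL IL-1b + 5 ng/mL TNFa (or PBS for unstimulated control) plus compound (1, 10 or 100 µM) or DMSO for 24 h at 37 °C. Supernatant mixed with H₃PO₄, EDTA and deuterated internal standards; PGE₂ measured by SPE and LC–MS/MS.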

The target of the next assay is T2, Prostaglandin E synthase (Homo sapiens, UniProt O14684).
T2 sequence (O14684 whole entry): T1 sequence (whole entry)
The assay can be described thus: Inhibition of mPGES-1 in human HeLa cells using PGH2 as substrate assessed as inhibition of IL-1beta/TNFalpha-stimulated PGE2 production preincubated for 30 mins followed by substrate addition measured after 1 min by LC-MS/MS analysis. In kind it is cell-based. In outline:
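Microsomal fraction from HeLa, NIH-3T3 or RAW 264.7 cells, obtained by sonication and ultracentrifugation, resuspended in 0.1 M KPi pH 7.4 with 2.5 mM reduced GSH. Protein at 0.15 mg/mL (HeLa, NIH) or 0.3 mg/mL (RAW) incubated with compound 30 min on ice. Reaction started with 20 µM PGH₂, stopped after 1 min with FeCl₂/citric acid. PGE₂ quantified by SPE and LC–MS/MS. IC50 from four-parameter logistic fit of increasing concentrations.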

The target of assay [2] is T3, Prostaglandin G/H synthase 2 (Homo sapiens) (UniProt P35354).
T3 sequence (whole entry): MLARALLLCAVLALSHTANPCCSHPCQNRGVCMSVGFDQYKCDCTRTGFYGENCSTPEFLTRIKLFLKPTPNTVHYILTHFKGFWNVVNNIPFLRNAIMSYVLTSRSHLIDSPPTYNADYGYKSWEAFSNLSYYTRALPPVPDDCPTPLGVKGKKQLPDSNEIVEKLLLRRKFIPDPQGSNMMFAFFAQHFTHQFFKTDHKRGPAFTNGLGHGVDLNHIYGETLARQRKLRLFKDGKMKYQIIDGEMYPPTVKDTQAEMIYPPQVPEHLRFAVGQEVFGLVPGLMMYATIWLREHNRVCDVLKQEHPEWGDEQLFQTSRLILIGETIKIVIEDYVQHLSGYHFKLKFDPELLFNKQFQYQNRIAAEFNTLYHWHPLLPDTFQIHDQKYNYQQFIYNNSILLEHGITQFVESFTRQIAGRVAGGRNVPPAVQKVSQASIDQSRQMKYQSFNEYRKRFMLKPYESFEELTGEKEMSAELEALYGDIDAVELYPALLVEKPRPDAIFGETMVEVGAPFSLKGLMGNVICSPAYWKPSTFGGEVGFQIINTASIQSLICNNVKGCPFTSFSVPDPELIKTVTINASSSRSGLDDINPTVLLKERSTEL
The assay can be described thus: Inhibition of LPS-stimulated COX2 in human whole blood assessed as reduction in PGE2 production by measuring remaining activity at 100 uM preincubated for 15 mins followed by LPS addition measured after 24 hrs by LC-MS/MS analysis. In outline:
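Heparinized human whole blood (500 µL) mixed with compound in DMSO, with acetylsalicylic acid added to block COX-1, held 15 min at 37 °C, then stimulated with LPS in autologous plasma to induce COX-2/mPGES-1. After 24 h at 37 °C, samples chilled 5 min on ice; plasma collected, prostaglandins extracted and measured by LC–MS/MS. Remaining activity given relative to vehicle control.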

Consider `COc1ccc(CN(Cc2ccccc2)S(=O)(=O)c2ccc(C(=O)O)cc2)cc1`, for which, in assay [1], the inhibition result is “inactive”. The pIC50 on Prostaglandin E synthase is 4.86. The Activity in assay [2] worked out at 74.4%.

As to `COc1ccc(CN(CC2CCCCC2)S(=O)(=O)c2ccc(C(=O)O)cc2)cc1`, in assay [1], the inhibition result is “inactive”. In addition, the pIC50 on Prostaglandin E synthase was 4.99. Moreover, in assay [2], the Activity turned out to be 39%.

As to `O=C(O)c1ccc(S(=O)(=O)N(Cc2ccccc2)c2ccc(Oc3ccccc3)cc2)cc1`, the inhibition entry in assay [1] is “inactive”. The pIC50 at Prostaglandin E synthase was 5.77. For the same molecule, the Activity in assay [2] came out at 66.8%.

For the molecule `O=C(O)c1ccc(S(=O)(=O)N(Cc2ccccc2)Cc2ccc(Nc3ccccc3)cc2)cc1`, the inhibition result in assay [1] is “inactive”. Besides, the pIC50 on Prostaglandin E synthase was 5.14. Also, the Activity in assay [2] was found to be 61.2%.

As for `O=C(O)c1ccc(S(=O)(=O)N(Cc2ccccc2)Cc2ccc(Oc3ccccc3)cc2)cc1`, the inhibition result in assay [1] is “inactive”. The negative-log IC50 (pIC50) on Prostaglandin E synthase is 6.00. Besides, in assay [2], the Activity turned out to be 88.7%.
